# Reference: ChEMBL document CHEMBL4376862, “Synthesis and evaluation of novel chlorophyll a derivatives as potent photosensitizers for photodynamic therapy” (Eur J Med Chem, 2020)
# System: not listed separately
# Experiment: Therapeutic index, ratio of TC50 for human A549 cells under dark to IC50 for human A549 cells irradiated with 1 J/cm2 of 650 nanometer laser light
# Format: toxicity, cell-based
# Details: read-out: TI; call rule not given here
# Summary of the method: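 A549 cells (F-12K, 10% FBS, 37 °C, 5% CO2) seeded 24 h, then exposed to 0–10 photosensitizer for 24 h. Dark arm: MTT 48 h later. Light arm: 650 nm laser, 1 J/cm2 (25 mW/cm2, 40 s), then MTT. A570 viability relative to control, triplicate. Ratio = dark TC50 / irradiated IC50.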
row,Structure (SMILES),selectivity ratio
1,CCCCCCOC(C)c1c(C)c2cc3nc(c4c5[nH]c(cc6nc(cc1[nH]2)C(C)=C6CC)c(C)c5C(=O)C4)[C@@H](CCC(=O)NCC(=O)CCC(=O)O)[C@@H]3C (stereo not given in full),12.6

# System: not listed separately
# Experiment: Octanol/water partition coefficient, logP of compound by shake flask method
# Format: physicochemical
# Details: not given
# Summary of the method: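 Shake-flask method: equilibrium concentrations in octanol and water measured by UV-vis absorbance; log P taken as log of octanol/water concentration ratio (mg/L).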
row,logP,Structure (SMILES)
1,2.67,CCCCCCOC(C)c1c(C)c2cc3nc(c4c5[nH]c(cc6nc(cc1[nH]2)C(C)=C6CC)c(C)c5C(=O)C4)[C@@H](CCC(=O)NCC(=O)CCC(=O)O)[C@@H]3C (stereo not given in full)

# System: not listed separately
# Experiment: Absorption property of compound in DMSO assessed as strong absorption wavelength at 1 x 10^-3 M by UV-spectra analysis
# Format: physicochemical
# Details: 1000 µM
# Summary of the method: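 Stocks 1 mM in DMSO; spectra run over […] range (units as printed), 300–800 nm in 1 nm steps, room temperature, quartz cuvettes, UV-vis spectrophotometer.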
row,Activity [nm],Structure (SMILES)
1,660 to 670,CCCCCCOC(C)c1c(C)c2cc3nc(c4c5[nH]c(cc6nc(cc1[nH]2)C(C)=C6CC)c(C)c5C(=O)C4)[C@@H](CCC(=O)NCC(=O)CCC(=O)O)[C@@H]3C (stereo not given in full)

# System: not listed separately
# Experiment: Emission property of a compound in DMSO assessed as red shift at 5 uM on excitation with light at 410 to 415 nm by 3D fluorescence spectra analysis
# Format: physicochemical
# Details: not given
# Summary of the method: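 Stock 1 mM in DMSO, measured at […] (so in the source); excitation scanned 350–640 nm, emission 600–750 nm, 1 nm steps, room temperature, quartz cuvettes; 3D fluorescence matrix spectra recorded.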
row,Activity [nm],Structure (SMILES)
1,661 to 669,CCCCCCOC(C)c1c(C)c2cc3nc(c4c5[nH]c(cc6nc(cc1[nH]2)C(C)=C6CC)c(C)c5C(=O)C4)[C@@H](CCC(=O)NCC(=O)CCC(=O)O)[C@@H]3C (stereo not given in full)

# System: not listed separately
# Experiment: Induction of ROS generation in DMF solution assessed as slope of the photodegradation rate of DPBF at 2 uM followed by irradiation measured every 10 secs by spectrophotometric analysis
# Format: functional
# Details: not given
row,Structure (SMILES),K [s⁻¹]
1,CCCCCCOC(C)c1c(C)c2cc3nc(c4c5[nH]c(cc6nc(cc1[nH]2)C(C)=C6CC)c(C)c5C(=O)C4)[C@@H](CCC(=O)NCC(=O)CCC(=O)O)[C@@H]3C (stereo not given in full),0.0363

# System: not listed separately
# Experiment: Drug uptake in human A549 cells incubated upto 24 hrs by fluorescence spectrophotometer analysis
# Format: ADME, cell-based
# Details: a549, 24 h
# Summary of the method: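 A549 cells (F-12K, 10% FBS, 37 °C, 5% CO2) grown in 24 wells and exposed to photosensitizer for 0.5, 1, 2, 4, 8, 12 or 24 h; cells harvested by digestion, fluorescence read on a spectrophotometer.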
row,Drug uptake,Structure (SMILES)
1,Active,CCCCCCOC(C)c1c(C)c2cc3nc(c4c5[nH]c(cc6nc(cc1[nH]2)C(C)=C6CC)c(C)c5C(=O)C4)[C@@H](CCC(=O)NCC(=O)CCC(=O)O)[C@@H]3C (stereo not given in full)

# System: not listed separately
# Experiment: Dark toxicity in human A549 cells assessed as reduction in cell viability incubated under dark for 24 hrs measured after 48 hrs by MTT assay
# Format: cell-based
# Details: read-out: TC50
# Summary of the method: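 A549 cells seeded at 5×10^4 cells/100 µL per well for 24 h, treated in the dark with […] (so in the source) for 24 h; MTT added 4 h, absorbance 570 nm, 48 h later; viability as OD treated/OD control; triplicate, mean ± SD.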
row,Structure (SMILES),CC50 at 24 h [nM]
1,CCCCCCOC(C)c1c(C)c2cc3nc(c4c5[nH]c(cc6nc(cc1[nH]2)C(C)=C6CC)c(C)c5C(=O)C4)[C@@H](CCC(=O)NCC(=O)CCC(=O)O)[C@@H]3C (stereo not given in full),1010

# System: A549
# Experiment: Phototoxicity against human A549 cells assessed as reduction in cell proliferation irradiated with 1 J/cm2 of 650 nanometer laser light preincubated for 24 hrs measured after 48 hrs by MTT assay
# Format: functional, cell-based
# Details: A549, light or radiation study
# Summary of the method: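 A549 cells seeded 5×10^4 cells/100 µL per well, given […] for 24 h, then 650 nm semiconductor laser at 1 J/cm2 (25 mW/cm2, 40 s); MTT 4 h, absorbance 570 nm; viability vs control; triplicate, mean ± SD.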
row,Structure (SMILES),IC50 [nM]
1,CCCCCCOC(C)c1c(C)c2cc3nc(c4c5[nH]c(cc6nc(cc1[nH]2)C(C)=C6CC)c(C)c5C(=O)C4)[C@@H](CCC(=O)NCC(=O)CCC(=O)O)[C@@H]3C (stereo not given in full),80

# System: A549
# Experiment: Photodynamic antitumor activity against human A549 cells xenografted in BALB/c nude mouse assessed as decrease in tumor weight at 0.3 mg/kg, iv followed by laser light irradiation at 120 J/cm2 measured after 14 days
# Format: functional
# Details: not given
# Summary of the method: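 Male BALB/c nude mice (5–6 weeks, 14–16 g) given 2×10^6 A549 cells s.c. in 0.2 mL PBS; at 6–7 mm tumors randomized into ten groups; drug via tail vein, 650 nm diode laser 120 J/cm2 at 180 mW/cm2 24 h later; caliper volume a×b²/2, followed 14 days.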
row,Structure (SMILES),Activity [g]
1,CCCCCCOC(C)c1c(C)c2cc3nc(c4c5[nH]c(cc6nc(cc1[nH]2)C(C)=C6CC)c(C)c5C(=O)C4)[C@@H](CCC(=O)NCC(=O)CCC(=O)O)[C@@H]3C (stereo not given in full),0

# System: not listed separately
# Experiment: Induction of ROS generation in DMF solution assessed as ROS quantum yield at 2 uM followed by irradiation measured every 10 secs by spectrophotometric analysis
# Format: functional
# Details: not given
row,Structure (SMILES),Ratio
1,CCCCCCOC(C)c1c(C)c2cc3nc(c4c5[nH]c(cc6nc(cc1[nH]2)C(C)=C6CC)c(C)c5C(=O)C4)[C@@H](CCC(=O)NCC(=O)CCC(=O)O)[C@@H]3C (stereo not given in full),1.81
